ChEMBL document CHEMBL1125626, “Synthesis and structure-activity relationship of new cephalosporins with amino heterocycles at C-7. Dependence of the antibacterial spectrum and beta-lactamase stability on the pKa of the C-7 heterocycle” (1991)
Converted amounts (≈) assume the structure as drawn. One block for each compound: values may come before it.

What was measured:
Proteus mirabilis [1] = assay: Minimum inhibitory concentration against Proteus mirabilis A18 (inoculum, 10e5 cfu per spot); assay type: functional
Procedure, shortened: (§1)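 MIC in µg/mL, determined in Jewell and Permain growth medium with spot inoculation at 10^5 cfu per spot.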

Escherichia coli [2] = assay: Minimum inhibitory concentration against Escherichia coli A8 (inoculum, 10e5 cfu per spot); assay type: functional; procedure, shortened: as §1
Serratia marcescens [3] = assay: Minimum inhibitory concentration against Serratia marcescens A16 (inoculum, 10e5 cfu per spot); assay type: functional; procedure, shortened: as §1
Streptococcus pyogenes = assay: Minimum inhibitory concentration against Streptococcus pyogenes (inoculum, 10e5 cfu per spot) A1; assay type: functional; procedure, shortened: as §1
Staphylococcus aureus [4] = assay: (§2) Minimum inhibitory concentration against Staphylococcus aureus A5(inoculum, 10e5 cfu per spot); assay type: functional; procedure, shortened: as §1
Pseudomonas aeruginosa [5] = assay: Minimum inhibitory concentration against Pseudomonas aeruginosa A21 (inoculum, 10e5 cfu per spot); assay type: functional; procedure, shortened: as §1
Enterobacter cloacae [6] = assay: Minimum inhibitory concentration against Enterobacter cloacae A13(inoculum, 10e2 cfu per spot)
Enterobacter cloacae [7] = assay: Minimum inhibitory concentration against Enterobacter cloacae A13(inoculum, 10e5 cfu per spot); assay type: functional; conditions: in the assay text read “10e2 cfu per spot” for “10e5 cfu per spot”
Staphylococcus aureus [8] = assay: Minimum inhibitory concentration against Staphylococcus aureus A6 (inoculum, 10e5 cfu per spot); assay type: functional; procedure, shortened: as §1
[9] = as §2; assay type: functional; procedure, shortened: as §1
Enterobacter cloacae [10] = assay: Minimum inhibitory concentration against Enterobacter cloacae P99 (inoculum, 10e4 cfu per spot); assay type: functional
Procedure, shortened: (§3)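 MIC in µg/mL, determined in Jewell and Permain growth medium with spot inoculation at 10^4 cfu per spot. P99 is described as a constitutive type I lactamase producer.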

Staphylococcus aureus [11] = assay: Minimum inhibitory concentration against Staphylococcus aureus A6(inoculum, 10e5 cfu per spot). Parentheses value indicate inoculum, 10e2 cfu per spot; assay type: functional
Procedure, shortened: (§4)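 MIC in µg/mL in Jewell and Permain growth medium. Each strain was spot-inoculated at 10^5 cfu per spot; the bracketed values come from a 10^2 cfu per spot inoculum.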

Klebsiella pneumoniae = assay: Minimum inhibitory concentration against Klebsiella pneumoniae A24(inoculum, 10e5 cfu per spot). Parentheses value indicate inoculum, 10e2 cfu per spot; assay type: functional; procedure, shortened: as §4
Escherichia coli [12] = assay: Minimum inhibitory concentration against Escherichia coli DC2 (inoculum, 10e4 cfu per spot); assay type: functional; procedure, shortened: as §3
Enterobacter cloacae [13] = assay: Minimum inhibitory concentration against Enterobacter cloacae A13(inoculum, 10e5 cfu per spot). Parentheses value indicate inoculum, 10e2 cfu per spot; assay type: functional; procedure, shortened: as §4
Proteus vulgaris = assay: Minimum inhibitory concentration against Proteus vulgaris Pv9(inoculum, 10e5 cfu per spot). Parentheses value indicate inoculum, 10e2 cfu per spot
Klebsiella aerogenes [14] = assay: Minimum inhibitory concentration against Klebsiella aerogenes X6 (inoculum, 10e4 cfu per spot); assay type: functional; procedure, shortened: as §3
Escherichia coli [15] = assay: Minimum inhibitory concentration against Escherichia coli DCO (inoculum, 10e4 cfu per spot); assay type: functional; procedure, shortened: as §3
Escherichia coli [16] = assay: Minimum inhibitory concentration against Escherichia coli X4 (inoculum, 10e4 cfu per spot)
Klebsiella aerogenes [17] = assay: Minimum inhibitory concentration against Klebsiella aerogenes X5L (inoculum, 10e4 cfu per spot); assay type: functional; procedure, shortened: as §3
Staphylococcus aureus [18] = assay: Minimum inhibitory concentration against Staphylococcus aureus A4(inoculum, 10e5 cfu per spot). Parentheses value indicate inoculum, 10e2 cfu per spot; assay type: functional; procedure, shortened: as §4
Pseudomonas aeruginosa [19] = assay: Minimum inhibitory concentration against Pseudomonas aeruginosa A21(inoculum, 10e5 cfu per spot). Parentheses value indicate inoculum, 10e2 cfu per spot; assay type: functional; procedure, shortened: as §4
Escherichia coli [20] = assay: Minimum inhibitory concentration against Escherichia coli A8(inoculum, 10e5 cfu per spot). Parentheses value indicate inoculum, 10e2 cfu per spot; assay type: functional; procedure, shortened: as §4
Enterobacter cloacae [21] = assay: Minimum inhibitory concentration against Enterobacter cloacae P99 (inoculum, 10e4 cfu per spot)(type I lactamase producer); assay type: functional; procedure, shortened: as §3
Escherichia coli [22] = assay: Minimum inhibitory concentration against Escherichia coli TEM X3 (inoculum, 10e4 cfu per spot)(TEM I type lactamase producer)
Serratia marcescens [23] = assay: Minimum inhibitory concentration against Serratia marcescens A16(inoculum, 10e5 cfu per spot). Parentheses value indicate inoculum, 10e2 cfu per spot; assay type: functional; procedure, shortened: as §4
Proteus mirabilis [24] = assay: Minimum inhibitory concentration against Proteus mirabilis A18(inoculum, 10e5 cfu per spot). Parentheses value indicate inoculum, 10e2 cfu per spot; assay type: functional; procedure, shortened: as §4

MIC (Proteus mirabilis [1]): 1000 µg/mL (≈ 1950 µM) | MIC (Escherichia coli [2]): > 1000 µg/mL | MIC (Serratia marcescens [3]): > 1000 µg/mL | MIC (Streptococcus pyogenes): 40 µg/mL (≈ 77.9 µM) | MIC (Staphylococcus aureus [4]): 1 µg/mL (≈ 1.95 µM) | MIC (Pseudomonas aeruginosa [5]): > 1000 µg/mL | MIC (Enterobacter cloacae [6]): > 1000 µg/mL
SMILES: CC1=C(C(=O)OC(c2ccccc2)c2ccccc2)N2C(=O)[C@@H](Nc3nc4ccccc4s3)C2SC1 (stereo partly drawn)

MIC (Proteus mirabilis [1]): 8 µg/mL (≈ 16.1 µM) | MIC (Escherichia coli [2]): 8 µg/mL (≈ 16.1 µM) | MIC (Serratia marcescens [3]): 200 µg/mL (≈ 403 µM) | MIC (Streptococcus pyogenes): 40 µg/mL (≈ 80.5 µM) | MIC (Enterobacter cloacae [7]): 8 µg/mL (≈ 16.1 µM) | MIC (Staphylococcus aureus [8]): 40 µg/mL (≈ 80.5 µM) | MIC [9]: 8 µg/mL (≈ 16.1 µM) | MIC (Pseudomonas aeruginosa [5]): > 1000 µg/mL
SMILES: CC1=C(C(=O)OC(c2ccccc2)c2ccccc2)N2C(=O)[C@@H](Nc3nc4ccccc4[nH]3)C2SC1 (stereo partly drawn)

MIC (Enterobacter cloacae [10]): 1 µg/mL (≈ 2.17 µM) | MIC (Staphylococcus aureus [11]): > 256 µg/mL | MIC (Klebsiella pneumoniae): 1 µg/mL (≈ 2.17 µM) | MIC (Escherichia coli [12]): 0.5 µg/mL (≈ 1.09 µM) | MIC (Enterobacter cloacae [13]): 4 µg/mL (≈ 8.69 µM) | MIC (Proteus vulgaris): > 256 µg/mL | MIC (Streptococcus pyogenes): 128 µg/mL (≈ 278 µM) | MIC (Klebsiella aerogenes [14]): 2 µg/mL (≈ 4.34 µM) | MIC (Escherichia coli [15]): 1 µg/mL (≈ 2.17 µM) | MIC (Escherichia coli [16]): 1 µg/mL (≈ 2.17 µM) | MIC (Klebsiella aerogenes [17]): 2 µg/mL (≈ 4.34 µM) | MIC (Staphylococcus aureus [18]): > 256 µg/mL | MIC (Pseudomonas aeruginosa [19]): 256 µg/mL (≈ 556 µM) | MIC (Escherichia coli [20]): 2 µg/mL (≈ 4.34 µM) | MIC (Enterobacter cloacae [21]): 2 µg/mL (≈ 4.34 µM) | MIC (Escherichia coli [22]): 1 µg/mL (≈ 2.17 µM) | MIC (Serratia marcescens [23]): 4 µg/mL (≈ 8.69 µM) | MIC (Proteus mirabilis [24]): > 256 µg/mL
SMILES: CC1=C(C(=O)OC(c2ccccc2)c2ccccc2)N2C(=O)[C@@H](NC3=NC4CC4N3)C2SC1 (stereo partly drawn)
